Activity calls are given as the source filed them.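 The calls were made as follows: active = spectra count ratio compound/DMSO 0.5 or lower for pPAFAH, with at most one off-target serine hydrolase also that low; inactive = ratio above 0.5 for pPAFAH, or two-plus off-targets hit.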
How the values were obtained:
Test in all cases: off-target hydrolase inhibition by ABPP-MudPIT – biochemical, LC-MS/MS, mouse brain membrane proteome, selectivity assay for pPAFAH inhibitor project, late-stage follow-up (AID 588785)
Pafah1b3 = settings: ABPP-MudPIT FP-biotin spectral counts, at 1 µM, stronger effect = lower value
Outline: (§1)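 Material – mouse brain membrane proteome · Input – 1 mg/mL membrane protein · Medium – 50 mM Tris buffer, pH 8.0 · Reagent – 5 µM FP-biotin probe · Schedule – 30 min 37 °C compound, 2 h 25 °C probe · Signal – ABPP-MudPIT LC-MS/MS spectral counting · Evaluation – spectral-count ratio per serine hydrolase, compound over DMSO · Replicates – 3–4 biological replicates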

Fam108a = settings: ABPP-MudPIT FP-biotin spectral counts, at 1 µM, stronger effect = lower value
Outline: as §1

Abhd11 = settings: ABPP-MudPIT FP-biotin spectral counts, at 1 µM, stronger effect = lower value
Outline: as §1

Acot1 = settings: ABPP-MudPIT FP-biotin spectral counts, at 1 µM, stronger effect = lower value
Outline: as §1

Fasn = settings: ABPP-MudPIT FP-biotin spectral counts, at 1 µM, stronger effect = lower value
Outline: as §1

Lyplal1 = settings: ABPP-MudPIT FP-biotin spectral counts, at 1 µM, stronger effect = lower value
Outline: as §1

Pafah1b2 = settings: ABPP-MudPIT FP-biotin spectral counts, at 1 µM, stronger effect = lower value
Outline: as §1

Magl = settings: ABPP-MudPIT FP-biotin spectral counts, at 1 µM, stronger effect = lower value
Outline: as §1

Esd = settings: ABPP-MudPIT FP-biotin spectral counts, at 1 µM, stronger effect = lower value
Outline: as §1

Pla2g15 = settings: ABPP-MudPIT FP-biotin spectral counts, at 1 µM, stronger effect = lower value
Outline: as §1

Acot2 = settings: ABPP-MudPIT FP-biotin spectral counts, at 1 µM, stronger effect = lower value
Outline: as §1

Lipe = settings: ABPP-MudPIT FP-biotin spectral counts, at 1 µM, stronger effect = lower value
Outline: as §1

Pnpla6 = settings: ABPP-MudPIT FP-biotin spectral counts, at 1 µM, stronger effect = lower value
Outline: as §1

Parl = settings: ABPP-MudPIT FP-biotin spectral counts, at 1 µM, stronger effect = lower value
Outline: as §1

[1] = target: Platelet-activating factor acetylhydrolase (Mus musculus) (UniProt Q60963); settings: ABPP-MudPIT FP-biotin spectral counts, Pla2g7 (pPAFAH), at 1 µM, stronger effect = lower value
Chain of Platelet-activating factor acetylhydrolase (Mus musculus) (Q60963 whole entry, looked up): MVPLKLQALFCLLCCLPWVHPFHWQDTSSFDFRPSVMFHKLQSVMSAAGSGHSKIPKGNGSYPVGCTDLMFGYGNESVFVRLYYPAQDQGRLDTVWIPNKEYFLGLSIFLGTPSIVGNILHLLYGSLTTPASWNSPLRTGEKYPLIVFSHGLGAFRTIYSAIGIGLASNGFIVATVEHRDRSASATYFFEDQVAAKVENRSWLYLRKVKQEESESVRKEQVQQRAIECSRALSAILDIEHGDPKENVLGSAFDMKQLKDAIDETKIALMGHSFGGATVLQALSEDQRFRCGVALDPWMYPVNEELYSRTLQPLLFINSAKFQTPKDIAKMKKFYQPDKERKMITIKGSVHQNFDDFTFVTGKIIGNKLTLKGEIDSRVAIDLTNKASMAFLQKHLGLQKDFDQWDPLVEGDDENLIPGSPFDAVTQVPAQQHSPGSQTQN
Outline: as §1

Rbbp9 = settings: ABPP-MudPIT FP-biotin spectral counts, at 1 µM, stronger effect = lower value
Outline: as §1

Acot7 = settings: ABPP-MudPIT FP-biotin spectral counts, at 1 µM, stronger effect = lower value
Outline: as §1

Lactb = settings: ABPP-MudPIT FP-biotin spectral counts, at 1 µM, stronger effect = lower value
Outline: as §1

[2] = target: Prolyl endopeptidase (Mus musculus) (UniProt Q9QUR6); settings: ABPP-MudPIT FP-biotin spectral counts, Prep, at 1 µM, stronger effect = lower value
Chain of Prolyl endopeptidase (Mus musculus) (Q9QUR6 whole entry, looked up): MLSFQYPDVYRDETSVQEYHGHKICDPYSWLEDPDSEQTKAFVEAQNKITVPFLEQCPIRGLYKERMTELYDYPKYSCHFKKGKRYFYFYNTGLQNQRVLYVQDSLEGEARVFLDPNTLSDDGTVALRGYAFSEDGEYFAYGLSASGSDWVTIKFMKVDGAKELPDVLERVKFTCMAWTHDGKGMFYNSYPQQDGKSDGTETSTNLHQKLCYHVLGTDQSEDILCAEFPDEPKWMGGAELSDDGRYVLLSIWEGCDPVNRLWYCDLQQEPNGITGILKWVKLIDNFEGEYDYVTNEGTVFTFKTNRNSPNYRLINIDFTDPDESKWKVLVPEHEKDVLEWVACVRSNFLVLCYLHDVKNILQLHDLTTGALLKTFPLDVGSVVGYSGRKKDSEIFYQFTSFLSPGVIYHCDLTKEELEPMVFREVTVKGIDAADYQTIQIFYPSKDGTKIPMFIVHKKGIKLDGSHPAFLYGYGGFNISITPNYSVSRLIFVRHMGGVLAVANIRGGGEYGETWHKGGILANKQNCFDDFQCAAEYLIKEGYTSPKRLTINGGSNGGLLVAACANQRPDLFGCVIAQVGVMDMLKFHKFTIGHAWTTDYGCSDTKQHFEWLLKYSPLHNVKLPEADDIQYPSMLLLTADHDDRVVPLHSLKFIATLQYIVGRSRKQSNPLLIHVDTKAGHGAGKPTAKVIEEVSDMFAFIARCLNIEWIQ
Outline: as §1

Fam108c1 = settings: ABPP-MudPIT FP-biotin spectral counts, at 1 µM, stronger effect = lower value
Outline: as §1

Faah = settings: ABPP-MudPIT FP-biotin spectral counts, at 1 µM, stronger effect = lower value
Outline: as §1

Tpp2 = settings: ABPP-MudPIT FP-biotin spectral counts, at 1 µM, stronger effect = lower value
Outline: as §1

Fam108b1 = settings: ABPP-MudPIT FP-biotin spectral counts, at 1 µM, stronger effect = lower value
Outline: as §1

Dpp9 = settings: ABPP-MudPIT FP-biotin spectral counts, at 1 µM, stronger effect = lower value
Outline: as §1

Dpp8 = settings: ABPP-MudPIT FP-biotin spectral counts, at 1 µM, stronger effect = lower value
Outline: as §1

Acot6 = settings: ABPP-MudPIT FP-biotin spectral counts, at 1 µM, stronger effect = lower value
Outline: as §1

[3] = target: Acyl-protein thioesterase 1 (Mus musculus) (UniProt P97823); settings: ABPP-MudPIT FP-biotin spectral counts, Lypla1, at 1 µM, stronger effect = lower value
Chain of Acyl-protein thioesterase 1 (Mus musculus) (P97823 whole entry, looked up): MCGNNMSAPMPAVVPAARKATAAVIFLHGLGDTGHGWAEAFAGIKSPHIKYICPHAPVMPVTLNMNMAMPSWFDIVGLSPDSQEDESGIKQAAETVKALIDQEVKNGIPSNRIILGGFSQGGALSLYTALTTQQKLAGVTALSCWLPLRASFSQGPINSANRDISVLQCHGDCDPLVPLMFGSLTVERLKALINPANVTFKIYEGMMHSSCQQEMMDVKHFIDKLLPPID
Outline: as §1

Es1 = settings: ABPP-MudPIT FP-biotin spectral counts, at 1 µM, stronger effect = lower value
Outline: as §1

Lypla2 = settings: ABPP-MudPIT FP-biotin spectral counts, at 1 µM, stronger effect = lower value
Outline: as §1

Prepl = settings: ABPP-MudPIT FP-biotin spectral counts, at 1 µM, stronger effect = lower value
Outline: as §1

Acot3 = settings: ABPP-MudPIT FP-biotin spectral counts, at 1 µM, stronger effect = lower value
Outline: as §1

Prcp = settings: ABPP-MudPIT FP-biotin spectral counts, at 1 µM, stronger effect = lower value
Outline: as §1

[4] = target: Monoacylglycerol lipase ABHD6 (Mus musculus) (UniProt Q8R2Y0); settings: ABPP-MudPIT FP-biotin spectral counts, at 1 µM, stronger effect = lower value
Chain of Monoacylglycerol lipase ABHD6 (Mus musculus) (Q8R2Y0 whole entry, looked up): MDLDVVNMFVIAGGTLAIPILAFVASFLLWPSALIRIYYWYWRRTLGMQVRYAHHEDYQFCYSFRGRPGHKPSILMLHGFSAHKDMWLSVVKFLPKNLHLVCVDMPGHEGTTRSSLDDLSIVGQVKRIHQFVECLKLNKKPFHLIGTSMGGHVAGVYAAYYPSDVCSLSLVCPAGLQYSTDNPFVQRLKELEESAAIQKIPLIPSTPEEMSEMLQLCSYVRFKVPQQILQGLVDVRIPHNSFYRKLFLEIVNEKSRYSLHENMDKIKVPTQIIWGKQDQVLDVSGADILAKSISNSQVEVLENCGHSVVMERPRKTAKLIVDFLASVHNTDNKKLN
Outline: as §1

Nceh1 = settings: ABPP-MudPIT FP-biotin spectral counts, at 1 µM, stronger effect = lower value
Outline: as §1

Apeh = settings: ABPP-MudPIT FP-biotin spectral counts, at 1 µM, stronger effect = lower value
Outline: as §1

Bat5 = settings: ABPP-MudPIT FP-biotin spectral counts, at 1 µM, stronger effect = lower value
Outline: as §1

Abhd4 = Abhd4 (UniProt Q8VD66); settings: ABPP-MudPIT FP-biotin spectral counts, at 1 µM, stronger effect = lower value
Chain of Abhd4 (Q8VD66 whole entry, looked up): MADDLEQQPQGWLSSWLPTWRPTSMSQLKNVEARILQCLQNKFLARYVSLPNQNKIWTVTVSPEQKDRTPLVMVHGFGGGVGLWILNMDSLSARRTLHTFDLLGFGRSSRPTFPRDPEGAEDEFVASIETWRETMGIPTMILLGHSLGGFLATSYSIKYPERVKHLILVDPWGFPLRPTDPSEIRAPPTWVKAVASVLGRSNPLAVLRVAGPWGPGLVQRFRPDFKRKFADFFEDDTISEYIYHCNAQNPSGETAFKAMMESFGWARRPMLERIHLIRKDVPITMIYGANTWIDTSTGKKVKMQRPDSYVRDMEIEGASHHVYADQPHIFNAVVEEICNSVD
Outline: as §1

[5] = target: Palmitoyl-protein thioesterase ABHD10, mitochondrial (Mus musculus) (UniProt Q6PE15); settings: ABPP-MudPIT FP-biotin spectral counts, at 1 µM, stronger effect = lower value
Chain of Palmitoyl-protein thioesterase ABHD10, mitochondrial (Mus musculus) (Q6PE15 whole entry, looked up): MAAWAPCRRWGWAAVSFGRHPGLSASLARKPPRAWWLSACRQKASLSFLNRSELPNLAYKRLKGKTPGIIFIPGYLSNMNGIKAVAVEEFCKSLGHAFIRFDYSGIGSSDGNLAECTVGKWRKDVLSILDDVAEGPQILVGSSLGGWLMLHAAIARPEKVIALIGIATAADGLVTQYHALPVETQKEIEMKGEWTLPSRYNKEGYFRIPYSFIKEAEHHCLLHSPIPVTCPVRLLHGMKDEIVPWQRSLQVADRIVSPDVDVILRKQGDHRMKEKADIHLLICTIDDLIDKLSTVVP
Outline: as §1

Ache = settings: ABPP-MudPIT FP-biotin spectral counts, at 1 µM, stronger effect = lower value
Outline: as §1

Abhd12 = settings: ABPP-MudPIT FP-biotin spectral counts, at 1 µM, stronger effect = lower value
Outline: as §1

Abhd3 = settings: ABPP-MudPIT FP-biotin spectral counts, at 1 µM, stronger effect = lower value
Outline: as §1

Pme1 = settings: ABPP-MudPIT FP-biotin spectral counts, at 1 µM, stronger effect = lower value
Outline: as §1

Pnpla8 = settings: ABPP-MudPIT FP-biotin spectral counts, at 1 µM, stronger effect = lower value
Outline: as §1

Structure (SMILES): Cc1cc(N2CCN(C(=O)Oc3ccc(-c4ccccc4)cn3)CC2)c2ccccc2n1
- spectra count ratio compound/DMSO (Pafah1b3): 0.8 (inactive)
- spectra count ratio compound/DMSO (Fam108a): 0.9 (inactive)
- spectra count ratio compound/DMSO (Abhd11): 1 (inactive)
- spectra count ratio compound/DMSO (Acot1): 1 (inactive)
- spectra count ratio compound/DMSO (Fasn): 1 (inactive)
- spectra count ratio compound/DMSO (Lyplal1): 1.2 (inactive)
- spectra count ratio compound/DMSO (Pafah1b2): 0.8 (inactive)
- spectra count ratio compound/DMSO (Magl): 1.3 (inactive)
- spectra count ratio compound/DMSO (Esd): 1.2 (inactive)
- spectra count ratio compound/DMSO (Pla2g15): 0.8 (inactive)
- spectra count ratio compound/DMSO (Acot2): 1.4 (inactive)
- spectra count ratio compound/DMSO (Lipe): 1.3 (inactive)
- spectra count ratio compound/DMSO (Pnpla6): 0.8 (inactive)
- spectra count ratio compound/DMSO (Parl): 1.1 (inactive)
- spectra count ratio compound/DMSO [1]: 0.1
- spectra count ratio compound/DMSO (Rbbp9): 1.3 (inactive)
- spectra count ratio compound/DMSO (Acot7): 0.7 (inactive)
- spectra count ratio compound/DMSO (Lactb): 0.7 (inactive)
- spectra count ratio compound/DMSO [2]: 1.2 (inactive)
- spectra count ratio compound/DMSO (Fam108c1): 1 (inactive)
- spectra count ratio compound/DMSO (Faah): 0.8 (inactive)
- spectra count ratio compound/DMSO (Tpp2): 1.2 (inactive)
- spectra count ratio compound/DMSO (Fam108b1): 1.1 (inactive)
- spectra count ratio compound/DMSO (Dpp9): 1.1 (inactive)
- spectra count ratio compound/DMSO (Dpp8): 0.9 (inactive)
- spectra count ratio compound/DMSO (Acot6): 1 (inactive)
- spectra count ratio compound/DMSO [3]: 1.6 (inactive)
- spectra count ratio compound/DMSO (Es1): 0
- spectra count ratio compound/DMSO (Lypla2): 1.7 (inactive)
- spectra count ratio compound/DMSO (Prepl): 1.1 (inactive)
- spectra count ratio compound/DMSO (Acot3): 0.8 (inactive)
- spectra count ratio compound/DMSO (Prcp): 1 (inactive)
- spectra count ratio compound/DMSO [4]: 1.1 (inactive)
- spectra count ratio compound/DMSO (Nceh1): 1.1 (inactive)
- spectra count ratio compound/DMSO (Apeh): 0.9 (inactive)
- spectra count ratio compound/DMSO (Bat5): 0.9 (inactive)
- spectra count ratio compound/DMSO (Abhd4): 1 (inactive)
- spectra count ratio compound/DMSO [5]: 1.5 (inactive)
- spectra count ratio compound/DMSO (Ache): 0.9 (inactive)
- spectra count ratio compound/DMSO (Abhd12): 1.1 (inactive)
- spectra count ratio compound/DMSO (Abhd3): 1.3 (inactive)
- spectra count ratio compound/DMSO (Pme1): 1.3 (inactive)
- spectra count ratio compound/DMSO (Pnpla8): 0.9 (inactive)

Reference: PubChem BioAssay AID588785 (The Scripps Research Institute Molecular Screening Center, 2011)
